Measured values as given in ChEMBL document CHEMBL4665829, “Synthesis, Structure-Activity Relationship, and Antimalarial Efficacy of 6-Chloro-2-arylvinylquinolines” (J Med Chem, 2020).
Calls of active or inactive are those of the source. No cut-off for these calls is given here.

Experiments:
[1] = system: Plasmodium falciparum; test: Induction of morphological changes in chloroquine-resistant Plasmodium falciparum Dd2 assessed as appearance of membrane-bound structure at 5 times of EC50 measured after 1.5 to 12 hrs by TEM analysis; format: functional, organism-based; details: time hrs 1.5-12
Method in brief: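 Fixed in 2% paraformaldehyde/2.5% glutaraldehyde in cacodylate pH 7.4, post-fixed in 1% OsO₄, en bloc 1% uranyl acetate, ethanol-dehydrated, Eponate-embedded. 95 nm sections stained with uranyl acetate/lead citrate for TEM.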

[2] = Toxicity in BALB/c mouse infected with Plasmodium berghei ANKA expressing luciferase assessed as hypotrichosis at 25 to 100 mg/kg, po for 4 days measured up to 30 days; format: organism-based; details: in vivo, 96 h, dose 25-100 mg/kg, time 4 day
Method in brief: (§1)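 Female BALB/c mice (10 weeks, ~20 g), five per group, were inoculated i.p. with 10⁶ P. berghei ANKA 676m1cl1-parasitized RBC. Oral gavage in 2% methylcellulose/0.5% Tween 80, once daily for 4 days starting 4 h post-infection, against a vehicle control. Tail-blood Giemsa smears from day 4. Signs and body weight were followed. Sacrifice at 40% parasitemia; cure meant a negative smear at day 30. Kaplan–Meier, log-rank.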

[3] = Toxicity in BALB/c mouse infected with Plasmodium berghei ANKA expressing luciferase assessed as reduction in weight at 25 to 100 mg/kg, po for 4 days measured up to 30 days; format: organism-based; details: in vivo, 96 h, dose 25-100 mg/kg, time 4 day; method in brief: as §1
[4] = Toxicity in BALB/c mouse infected with Plasmodium berghei ANKA expressing luciferase assessed as reduction in mobility at 25 to 100 mg/kg, po for 4 days measured up to 30 days; format: organism-based; details: in vivo, 96 h, dose 25-100 mg/kg, time 4 day; method in brief: as §1
[5] = system: Plasmodium berghei; test: Antiplasmodial activity against Plasmodium berghei ANKA expressing luciferase infected in BALB/c mouse assessed as mean survival days at 100 mg/kg, po for 4 days using monophosphate salt form of compound (reference value: 8 day); format: functional; details: time 4 day
[6] = system: Plasmodium falciparum; test: Antiplasmodial activity against synchronous gametocyte early stage of Plasmodium falciparum 3D7 harboring luc7 incubated for 72 hrs by ONE-Glo luciferase assay; format: functional, organism-based; details: 3D7, 72 h
Method in brief: (§2)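 Gametocytes of P. falciparum 3D7 luc7 induced by nutrient starvation, cultured in heparin medium to remove asexual stages, Percoll-purified as early (II–III) or late (IV–V) stage. 50,000 gametocytes/well exposed 72 h to a 19-point gradient, 0.038 nM–10 μM. ONE-Glo luciferase read after 5 min. EC50 by nonlinear curve fit; three experiments.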

[7] = system: Plasmodium falciparum; test: Antiplasmodial activity against synchronized chloroquine-resistant Plasmodium falciparum Dd2 reduction in microbial growth 5 times of EC50 treated with compound at 6 to 30 hrs post infection measured after 12 hrs by Giemsa staining-based microscopic analysis; format: functional, organism-based
Method in brief: (§3)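 Dd2 cultures tightly synchronized by magnetic separation and sorbitol were dosed at 5 × EC50 at 6, 18, 30 or 42 h post-invasion. Controls: DHA 50 nM, atovaquone 6.6 nM, DMSO 0.1%. Sampled every 12 h for Giemsa thin smears and for flow cytometry: glutaraldehyde/paraformaldehyde fixation, Triton permeabilization, RNAse, 500 nM YOYO-1, 500,000 events/sample. Three independent biological replicates.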

[8] = Intrinsic clearance in mouse liver microsomes assessed as parent compound at 1 uM after 60 mins in presence of NADPH by LC-MS analysis; format: ADME, Microsome
Method in brief: (§4)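 Mouse liver microsomes (0.5 mg/mL final protein) in 0.1 M phosphate, pH 7.4, with compound at 1 μM, 37 °C with shaking. Aliquots were quenched in cold acetonitrile and centrifuged; LC–MS gave parent peak area at 60 min relative to 0 min.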

[9] = system: Hemozoin; test: Inhibition of beta-hematin formation at 12.5 to 200 uM after 16 hrs by inverted microscopic analysis; details: dose microM 12.5-200, time 16.0 hrs
Method in brief: (§5)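 Hemin (2 mM stock in 0.1 M NaOH; 100 μM final), propionate buffer pH 5.2 and sonicated phosphatidylcholine were incubated with a compound concentration series for 16 h at 37 °C with gentle shaking. Crystals were imaged by inverted microscope before quenching with 7.5% SDS in bicarbonate, pH 9.1. Free hemin was measured at 405 nm against a 0–16 μM calibration. Three independent experiments.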

[10] = system: Plasmodium falciparum; test: Antiplasmodial activity against synchronized chloroquine-resistant Plasmodium falciparum Dd2 reduction in microbial growth 5 times of EC50 treated with compound at 42 hrs post infection measured after 12 hrs by YOYO-1 staining-based flow cytometric analysis; format: functional, organism-based; method in brief: as §3
[11] = system: Plasmodium falciparum; test: Antiplasmodial activity against synchronized chloroquine-resistant Plasmodium falciparum Dd2 reduction in microbial growth at 5 times of EC50 treated with compound at 42 hrs post infection measured after 12 hrs by Giemsa staining-based microscopic analysis; format: functional, organism-based; method in brief: as §3
[12] = system: Plasmodium falciparum; test: Parasiticidal activity against chloroquine-resistant Plasmodium falciparum Dd2 infected in RBC assessed as reduction in parasitemia at 5 times of EC50 incubated for 6 to 48 hrs followed by compound washout and then incubated for 96 hrs by Giemsa staining based microscopic analysis; format: functional, organism-based; details: time hrs 6-48
Method in brief: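 Controls: 0.15% DMSO, DHA 50 nM, atovaquone 6.6 nM. Drug removed by three RPMI washes, then parasitemia followed daily for 96 h by Giemsa thin smears. Three independent biological replicates.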

[13] = Stability of compound in mouse liver microsomes assessed as parent compound remaining at 1 uM after 60 mins in presence of NADPH by LC-MS analysis; format: ADME, Microsome; details: 1 h; method in brief: as §4
[14] = system: Plasmodium berghei; test: Antiplasmodial activity against Plasmodium berghei ANKA expressing luciferase infected in Swiss Webster mouse at 25 mg/kg, po for 5 days using monophosphate salt form of compound by luminescence based assay; format: functional, organism-based; details: time 5.0 day
Method in brief: (§6)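 Female Swiss Webster mice got 10³ RBC infected with luciferase-expressing P. berghei ANKA. From 48 h post-infection, groups of five were gavaged once daily for 5 days in 2% methylcellulose/0.5% Tween 80, against a vehicle control. On day 7, mice received 150 mg/kg D-luciferin in PBS, and bioluminescence was imaged by IVIS as a measure of parasite load.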

[15] = Selectivity index, ratio of EC50 for cytotoxicity against human HepG2 cells to antiplasmodial activity against chloroquine-resistant Plasmodium falciparum Dd2; format: toxicity, cell-based; details: read-out: Ratio EC50
[16] = system: Plasmodium berghei; test: Antiplasmodial activity against Plasmodium berghei ANKA expressing luciferase infected in Swiss Webster mouse at 100 mg/kg, po for 5 days using monophosphate salt form of compound by luminescence based assay; format: functional, organism-based; details: time 5.0 day; method in brief: as §6
[17] = system: HepG2; test: Cytotoxicity against human HepG2 cells assessed as reduction in cell viability after 48 hrs by MTS assay; format: cell-based; details: HepG2, 48 h
Method in brief: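 HepG2 cells were seeded at 2250 per well and grown 24 h at 37 °C, 5% CO₂. Serial dilutions starting at 25 μM were added for a further 48 h. MTS was then added for 3 h at 37 °C and absorbance read at 490 nm. EC₅₀ came from nonlinear dose–response fits.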

[18] = system: Plasmodium berghei; test: Antiplasmodial activity against Plasmodium berghei ANKA expressing luciferase infected in BALB/c mouse at 25 mg/kg, po for 4 days using monophosphate salt form of compound by Giemsa staining based microscopic analysis; format: functional, organism-based; details: time 4.0 day; method in brief: as §1
[19] = system: Plasmodium falciparum; test: Antiplasmodial activity against synchronous gametocyte late stage of Plasmodium falciparum 3D7 harboring luc7 incubated for 72 hrs by ONE-Glo luciferase assay; format: functional, organism-based; details: 3D7, 72 h; method in brief: as §2
[20] = Resistant index, ratio of EC50 for antiplasmodial activity against chloroquine-resistant Plasmodium falciparum Dd2 to antiplasmodial activity against chloroquine-sensitive Plasmodium falciparum 3D7; format: functional
[21] = Toxicity in BALB/c mouse infected with Plasmodium berghei ANKA expressing luciferase assessed as hunched posture at 25 to 100 mg/kg, po for 4 days measured up to 30 days; format: organism-based; details: in vivo, 96 h, dose 25-100 mg/kg, time 4 day; method in brief: as §1
[22] = system: Plasmodium falciparum; test: Antiplasmodial activity against chloroquine-sensitive Plasmodium falciparum 3D7 infected in human erythrocytes assessed as reduction in microbial growth after 72 hrs by SYBR green I staining based fluorescence assay; format: functional, organism-based; details: 3D7, Erythrocyte
Method in brief: (§7)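 SYBR Green I assay: twofold serial dilutions on P. falciparum cultures at 1% parasitemia, 1% hematocrit, 37 °C, 5% CO₂, 72 h, max 0.1% DMSO. DMSO and CQ as growth and inhibition controls. Plates frozen at −80 °C, thawed, lysed in Tris/saponin/EDTA/Triton buffer with 0.01% SYBR Green I, 1 h dark at room temperature. Fluorescence read at 485 ex/530 em. EC50 by nonlinear dose–response fit.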

[23] = system: Plasmodium falciparum; test: Antiplasmodial activity against chloroquine-resistant Plasmodium falciparum Dd2 infected in human erythrocytes assessed as reduction in microbial growth after 72 hrs by SYBR green I staining based fluorescence assay; format: functional, organism-based; details: Dd2, Erythrocyte; method in brief: as §7
[24] = system: Plasmodium falciparum; test: Antiplasmodial activity against synchronized chloroquine-resistant Plasmodium falciparum Dd2 reduction in microbial growth 5 times of EC50 treated with compound at 6 to 30 hrs post infection measured after 12 hrs by YOYO-1 staining-based flow cytometric analysis; format: functional, organism-based; method in brief: as §3
[25] = system: Plasmodium falciparum; test: Potency index, ratio of EC50 for UCF501 to test compound EC50 for antiplasmodial activity against chloroquine-resistant Plasmodium falciparum Dd2 infected in human erythrocytes assessed as reduction in microbial growth after 72 hrs by SYBR green I staining based fluorescence assay; format: functional, Erythrocyte; method in brief: as §7
[26] = system: Plasmodium falciparum; test: Antiplasmodial activity against late trophozoite synchronized chloroquine-resistant Plasmodium falciparum Dd2 reduction in microbial growth at 5 times of EC50 after 12 hrs by Giemsa staining-based microscopic analysis; format: functional, organism-based; method in brief: as §3
[27] = system: Plasmodium falciparum; test: Antiplasmodial activity against late trophozoite synchronized chloroquine-resistant Plasmodium falciparum Dd2 reduction in microbial growth at 5 times of EC50 after 12 hrs by YOYO-1 staining-based flow cytometric analysis; format: functional, organism-based; method in brief: as §3
[28] = Half life in mouse liver microsomes at 1 uM after 60 mins in presence of NADPH by LC-MS analysis; format: ADME, Microsome; details: 1 h; method in brief: as §4
[29] = system: Hemozoin; test: Inhibition of beta-hematin formation after 16 hrs by inverted microscopic analysis; details: dose microM 12.5-200, time 16.0 hrs; method in brief: as §5

Q: With `CN(C)CCNc1cc(/C=C/c2ccc(C(F)(F)F)cc2)nc2ccc(Cl)cc12` as the compound, how does the Activity [1] read?
A: Active

Q: And the Activity [2]?
A: Non-Toxic

Q: What about the Activity [3] of the same compound?
A: Non-Toxic

Q: And the Activity [4]?
A: Non-Toxic

Q: What about the MSD [5] of the same compound?
A: 30 days

Q: What about the EC50 [6] of the same compound?
A: 472 nM

Q: And the Activity [7]?
A: Active

Q: What about the CLH [8] of the same compound?
A: 13.3 µL/min/mg

Q: What about the inhibition [9] of the same compound?
A: inactive

Q: What about the Activity [10] of the same compound?
A: inactive

Q: What about the Activity [11] of the same compound?
A: inactive

Q: What about the Activity [12] of the same compound?
A: Active

Q: And the Stabilty [13]?
A: 67.1%

Q: What about the Activity [14] of the same compound?
A: Active

Q: And the selectivity ratio [15]?
A: 1030

Q: And the Activity [16]?
A: Active

Q: And the EC50 [17]?
A: 11200 nM

Q: And the Activity [18]?
A: Active

Q: What about the EC50 [19] of the same compound?
A: 394 nM

Q: What about the Ratio EC50 [20] of the same compound?
A: 0.6

Q: What about the Activity [21] of the same compound?
A: Non-Toxic

Q: And the EC50 [22]?
A: 16.8 nM

Q: And the EC50 [23]?
A: 10.9 nM

Q: And the Activity [24]?
A: Active

Q: With `CN(C)CCNc1cc(/C=C/c2ccc(F)cc2)nc2ccc(Cl)cc12` as the compound, how does the EC50 [6] read?
A: 591 nM

Q: And the “Ratio EC50” value [25]?
A: 14

Q: And the CLH [8]?
A: 25.1 µL/min/mg

Q: What about the Activity [26] of the same compound?
A: Active

Q: What about the Activity [12] of the same compound?
A: Active

Q: And the Stabilty [13]?
A: 47.1%

Q: What about the Activity [14] of the same compound?
A: Active

Q: And the Activity [27]?
A: Active

Q: What about the selectivity ratio [15] of the same compound?
A: 1110

Q: What about the Activity [16] of the same compound?
A: Active

Q: What about the t1/2 [28] of the same compound?
A: 55.2 min

Q: And the EC50 [17]?
A: 5330 nM

Q: What about the inhibition [29] of the same compound?
A: Dose-dependent effect

Q: And the EC50 [19]?
A: 2050 nM

Q: And the Ratio EC50 [20]?
A: 0.6

Q: And the EC50 [22]?
A: 8.7 nM

Q: What about the EC50 [23] of the same compound?
A: 4.8 nM
